# Measurements of several laboratories.
# Compare with care: the assays were run in different laboratories.
# Target: cGMP-dependent protein kinase 1 (PRKG1, Homo sapiens, UniProt Q13976)
# Sequence (Q13976 1-671, as in one of the studies): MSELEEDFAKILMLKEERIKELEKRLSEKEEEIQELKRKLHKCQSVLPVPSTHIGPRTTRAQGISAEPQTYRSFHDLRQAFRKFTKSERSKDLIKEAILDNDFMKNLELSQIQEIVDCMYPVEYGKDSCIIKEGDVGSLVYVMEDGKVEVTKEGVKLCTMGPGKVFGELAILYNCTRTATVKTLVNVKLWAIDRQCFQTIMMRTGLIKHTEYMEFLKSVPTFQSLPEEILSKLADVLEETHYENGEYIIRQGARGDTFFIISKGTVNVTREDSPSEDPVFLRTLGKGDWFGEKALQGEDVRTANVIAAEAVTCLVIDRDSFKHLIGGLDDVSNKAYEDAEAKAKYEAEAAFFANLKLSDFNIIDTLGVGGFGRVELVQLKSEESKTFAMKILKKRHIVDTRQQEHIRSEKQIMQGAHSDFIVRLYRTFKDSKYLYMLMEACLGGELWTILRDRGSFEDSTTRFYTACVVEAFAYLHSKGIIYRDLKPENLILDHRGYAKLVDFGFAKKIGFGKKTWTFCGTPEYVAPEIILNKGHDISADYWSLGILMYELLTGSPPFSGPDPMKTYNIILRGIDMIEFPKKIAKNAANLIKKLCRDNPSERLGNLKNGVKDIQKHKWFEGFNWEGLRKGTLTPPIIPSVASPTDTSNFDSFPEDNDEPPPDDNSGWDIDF
Compound,assay,setting,remaining binding [%]
CS(=O)(=O)NCC[C@H](NC(=O)c1cncc2c1cnn2-c1ccc(F)cc1)c1ccnc(S(C)(=O)=O)c1,"cell-free assay, competition with immobilised ligand",1 µM,96
O=C(Nc1c[nH]nc1C(=O)NC1CCNCC1)c1cc(F)cc(F)c1,"binding, competition with immobilised ligand",1 µM,100
O=C(c1ccc(Nc2ncc(Cl)c(-c3cc4ccccc4s3)n2)cc1)N1CCC(N2CCCC2)CC1,"binding, competition with immobilised ligand",1 µM,100
FC(F)(F)c1ccc2c(c1)nc(-c1cccnc1)n2C1CC1,"cell-free assay, competition with immobilised ligand",1 µM,87
C[C@H]1CCN(c2nccc(-c3cnn4ncccc34)n2)C1,binding,1 µM,98
C[C@@]1(Cc2ccc(C#N)cc2)C(=O)N(c2cc(Cl)cc(Cl)c2)c2ncc(C(=O)NC3(c4nc(C5CCC5)no4)CC3)n21,"cell-free assay, competition with immobilised ligand",1 µM,100
C[C@@H](c1ccc(-n2cnc3c(N)ncnc32)cc1)N1CCc2nn(C)c(Cc3ccccc3)c2C1=O,"binding, competition with immobilised ligand",0.1 µM,82
CCN1CCN(Cc2ccc(C(=O)Nc3ccc(C)c(Oc4ccc5c(c4)CC(=O)N5)c3)cc2C(F)(F)F)CC1,"binding, competition with immobilised ligand",1 µM,100
COc1ccc2c(c1)O[C@@H](c1ccc(OC)c(OC)c1)C[C@H]2NC(=O)C1(c2ccc3c(c2)OC(F)(F)O3)CC1,"cell-free assay, competition with immobilised ligand",1 µM,100
CN(CCCC(F)(F)F)c1nccc(-c2cnn3ncccc23)n1,binding,1 µM,100
O=C(NCCCN1CCOCC1)c1ccc(Nc2ncc(Cl)c(-c3ccc(Cl)s3)n2)cc1,"binding, competition with immobilised ligand",1 µM,100
COc1ccnn2ncc(-c3ccnc(N(C)C)n3)c12,binding,1 µM,100
O=C(NCCCN1CCOCC1)c1ccc(Nc2nccc(-c3cc4ccccc4s3)n2)cc1,"binding, competition with immobilised ligand",1 µM,99
N[C@@H]1CCN(c2nccc(-c3cnn4ncccc34)n2)C1,binding,1 µM,100
Cc1c(C(=O)O)cc(-c2ccc(C3CCNCC3)cc2)c2ccc(-c3ccc(C(F)(F)F)cc3)cc12,"binding, competition with immobilised ligand",1 µM,97
CC1CCCN1c1nccc(-c2cnn3ncccc23)n1 (stereo not drawn),binding,1 µM,89
Cc1c[nH]c2nccc(Oc3c(F)cc(Nc4cc(Cl)nc(N)n4)cc3F)c12,"cell-free assay, competition with immobilised ligand",0.1 µM,49
COc1cnc(Nc2cccc(S(N)(=O)=O)c2)nc1N1CCN(c2ccccc2)C(=O)C1,"binding, competition with immobilised ligand",1 µM,100
Cc1cnn2ncc(-c3ccnc(N(C)C)n3)c2c1,binding,1 µM,99
FC(F)(F)Oc1cccc(-c2cnc3ccc(-c4ccncc4)nn23)c1,"cell-free assay, competition with immobilised ligand",5 µM,98
CNC(=O)[C@@H]1CC[C@@H](n2c(-c3ccc4cnccc4c3)nc3ccc(C(=O)NCc4cccc(C(N)=O)c4)cc32)C1,"binding, competition with immobilised ligand",1 µM,98
